Compound activity deposited in PubChem BioAssay by Johns Hopkins Ion Channel Center.
KCNQ1 inh – inhibitors of human KCNQ1 channel, primary screen, cell-based, thallium flux, high-throughput. CHO-K1 KCNQ1, FluxOR thallium flux fluorescence; hits give high values. Potassium voltage-gated channel subfamily KQT member 1 (Homo sapiens), P51787. AID 2642, 2010. B-score at 10 µM. 310,000 compounds, 1.3% hits;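 active means compounds whose thallium flux B-score, printed positive for inhibition, exceeds three library SD while starting fluorescence stays within three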;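 further: channel opened by potassium depolarization with thallium stimulus after 20 min compound exposure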
KCNQ1 pot – potentiators or activators of KCNQ1 channel, primary screen, cell-based, thallium flux, high-throughput | B-score at 10 µM | 310,000 compounds, 0.35% hits | Potassium voltage-gated channel subfamily KQT member 1 (Homo sapiens), P51787 | CHO-K1 KCNQ1, thallium flux FluxOR fluorescence; hits give high values | AID 2648, 2010;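 active means fluorescence ratio B-score, a plate-corrected score, at least three library SD, with initial intensity B-score within 5 SD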
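Schedule – 37 °C overnight plating, 90-min dark dye load, 20-min compound pretreatment · System – stable KCNQ1 CHO-K1 line · Probe or stimulus – thallium- and potassium-containing depolarizing buffer · Measured by – kinetic FluxOR fluorescence, 10 s baseline plus 110 s post-stimulus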
Kir21 block – inhibitors of mouse Kir2.1 inward-rectifier potassium channel; Inward rectifier potassium channel 2 (Mus musculus), P35561; 310,000 compounds, 0.85% hits; HEK293-Kir2.1, FluxOR thallium flux fluorescence; hits give low values; B-score at 10 µM;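 active means fluorescence ratio B-score at or below minus 3 SD of library scores, with starting-brightness B-score within 2 SD, cut at about -4.2 in these data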;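 further: channel flux triggered by added potassium and thallium sulfate stimulus; B-score of peak minus minimum fluorescence over baseline after thallium stimulus; more negative B-score means stronger Kir2.1 block with less thallium influx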
KCNK9 block – KCNK9 potassium channel inhibitors, primary screen, HEK293 cells, thallium flux | AID 488922, 2010 | 310,000 compounds, 1.2% hits | B-score at 10 µM | Potassium channel subfamily K member 9 (Homo sapiens), Q9NPC2 | FluxOR thallium flux fluorescence; hits give low values;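 active means ratio B-score over 3 SD below the library mean, with starting fluorescence within 5 SD of its mean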;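 further: negative B-score means less thallium flux so channel inhibition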
hERG rescue – hERG rescue from dofetilide block, primary screen, cell-based, CHO-hERG, FluxOR thallium flux, dofetilide IC70. Voltage-gated inwardly rectifying potassium channel KCNH2 (Homo sapiens), Q12809. AID 1511, 2009. 310,000 compounds, 0.51% hits. activation (rescue from dofetilide block), less the hit threshold, % at 10 µM. dofetilide IC70 present;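 active means activation above the mean of controls blocked by dofetilide plus 5 SD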;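 further: thallium influx through hERG after potassium depolarization seen as dye fluorescence rise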
KCNK3 inh – human KCNK3 channel inhibitors, primary screen, CHO cells, FluxOR thallium flux, B-score. FluxOR fluorescence; hits give low values. B-score at 10 µM. 340,000 compounds, 0.84% hits. AID 602410, 2012;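 active means B-score under library mean minus 4 SD, starting fluorescence ratio at most library mean plus 5 SD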;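 further: more negative B-score means stronger inhibition of thallium flux through KCNK3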
Target sequence (O14649 whole entry, looked up): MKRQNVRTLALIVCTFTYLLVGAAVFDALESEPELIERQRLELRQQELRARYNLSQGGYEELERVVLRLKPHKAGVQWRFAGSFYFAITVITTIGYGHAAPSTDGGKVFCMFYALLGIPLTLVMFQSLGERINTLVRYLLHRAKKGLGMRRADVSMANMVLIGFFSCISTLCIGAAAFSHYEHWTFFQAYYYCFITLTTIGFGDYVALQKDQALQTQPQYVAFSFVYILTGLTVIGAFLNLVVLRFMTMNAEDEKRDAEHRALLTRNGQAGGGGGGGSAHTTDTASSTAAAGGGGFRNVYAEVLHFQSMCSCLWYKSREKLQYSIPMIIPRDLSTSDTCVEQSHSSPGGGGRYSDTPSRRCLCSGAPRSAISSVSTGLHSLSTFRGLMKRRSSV
KCNK3 confirm – retest of human KCNK3 channel inhibitors, confirmation, CHO cells, FluxOR thallium flux, triplicate; shares compounds with KCNK3 inh; FluxOR fluorescence; 0% buffer, 100% carvedilol maximal block; ratio percent of control, % at 10 µM; 2,400 compounds, 99% hits; AID 651638, 2012;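 active means ratio percent of control, averaged over triplicates, above buffer control mean plus 5 SD, cut at about 64% in these data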;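 further: ratio is the fluorescence rise from min to max over baseline after thallium stimulus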
KCNK3 uninduced – thallium flux inhibition in non-induced cells, primary screen, counter-screen for KCNK3 inhibitor project, cell-based, non-induced KCNK3 line, FluxOR thallium, triplicate; shares compounds with KCNK3 inh; non-induced KCNK3 parental cells; hits give low values; thallium flux ratio (lower = more inhibition) at 10 µM; 2,400 compounds, 40% hits; AID 651747, 2012;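 active means thallium flux ratio, averaged over three wells, more than 5 SD below the buffer control mean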;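 further: host cells are CHO cells without KCNK3 induction; ratio is peak minus trough fluorescence over baseline then normalized to buffer controls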
Numbers without * were called inactive; i = inactive; nt = no result given. The list is not random: actives were taken first. Their share in the collection is about 3.7%.

SMILES	KCNQ1 inh	KCNQ1 pot	Kir21 block	KCNK9 block	hERG rescue	KCNK3 inh	KCNK3 confirm	KCNK3 uninduced
Cc1sc(NC(=O)c2ccco2)c(C(c2cccnc2)N2CCN(CCO)CC2)c1C (stereo not given)	i	i	1.3	i	-4	i	nt	nt
O=C(N/N=C/C1C(c2ccccc2)C1(Cl)Cl)c1cccc(Br)c1 (stereo not given)	10*	i	1.6	-7.4*	-11	-13*	115*	i
Cc1oc2cc3oc(=O)c(CCC(=O)N[C@H](C(=O)O)C(C)C)c(C)c3cc2c1C	i	i	-1.2	i	-7	i	nt	nt
Cc1nn(Cc2ccc(Cl)cc2)c(C)c1NC(=O)c1noc2c1CCc1ccccc1-2	i	i	0.39	i	-8	-8.7*	117*	i
CCOC(=O)CN1C(=O)/C(=C/c2c(F)cccc2Cl)Oc2ccccc21	6*	i	-0.64	-7.8*	-7	-8.8*	123*	i
Cc1ccc(OCCn2c(C)c(/C=N/n3cnnc3)c3ccccc32)cc1	i	i	-0.96	i	-7	i	nt	nt
C/C(=N\NC(=O)c1c(C)nc2ccccn12)c1ccco1	i	i	-0.8	i	-14	i	nt	nt
CCOC(=O)c1cc(-c2ccccc2)n(CC2CC(c3ccc(OC)cc3)=NO2)n1 (stereo not given)	i	i	-0.42	i	-7	i	nt	nt
COc1ccc(NC(=O)CN2CCN(c3ccccc3)CC2)cc1	i	i	0.63	i	-3	i	nt	nt
COc1ccc(S(=O)(=O)N2CCCCC2)cc1NC(=O)Cc1sc(C)nc1-c1ccc(F)cc1	i	i	0.01	i	-4	i	nt	nt
Cc1cc(=O)oc2cc(NC(=O)c3ccccc3OC(F)F)ccc12	i	i	0.95	i	-6	-11*	105*	i
COC(=O)c1cc(S(=O)(=O)NCC2CCN(CCc3cccs3)CC2)c[nH]1	i	i	1.5	i	-5	i	nt	nt
COc1ccc(CN2CCN(CCc3ccccc3)C(CCO)C2)c(Cl)c1OC (stereo not given)	i	i	0.1	i	-3	-9.9*	85*	i
COc1cc2nc(Nc3ccc(C)c(C)c3)nc(N)c2cc1OC	i	i	-4.7*	i	-16	-9.3*	114*	i
Cc1ccccc1S(=O)(=O)Cc1ccc(C(=O)NCCCN2CCCC(C)C2)o1 (stereo not given)	i	i	-2.5	i	-2	i	nt	nt
O=C(CSc1ccc2nnc(-c3cccnc3)n2n1)Nc1ccc(F)cc1F	i	i	1.7	i	-4	i	nt	nt
CC(C)(CNC(=S)NCCc1ccccc1)CNC(=S)NCCc1ccccc1	14*	i	1.8	i	-19	-9.4*	116*	0.1*
CC(C)C(=O)Nc1ccc(C(=O)Nc2ccc(Br)cc2F)cc1	i	i	0.77	i	-4	i	nt	nt
CC(C)N1C(=S)N(Cc2ccco2)C(=O)C1CC(=O)Nc1ccccc1 (stereo not given)	i	i	-0.86	i	-15	i	nt	nt
Cc1cc(/C=C(\C#N)C(=O)OCC(=O)NC(=O)NC(C)(C)C)c(C)n1CCC(C)C	i	i	-0.02	i	-3	-8.7*	125*	i
O=C(NCc1ccc(F)cc1)c1noc2c1CCCC2	i	i	2.9	i	-5	i	nt	nt
CCc1cccc(OCC(=O)Nc2ccccc2N2CCCC2)c1	i	i	-0.31	i	-10	-9.1*	120*	0.16*
